Calls of active or inactive are those of the source. No cut-off for these calls is given here.
How the values were obtained:
[1] = system: MDA-MB-231; assay: Antiproliferative activity against human MDA-MB-231 cells after 48 hrs by sulforhodamine B assay; assay type: functional, cell-based; settings: MDA-MB-231, 48 h
In short: (§1)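 Cells kept in RPMI 1640 at 37 °C, 5% CO₂, and seeded 24 h before treatment, with DMSO as control. After 48 h, fixed with cold 50% TCA 1 h at 4 °C and stained with 0.4% SRB in 1% acetic acid for 10 min. Washed five times with 1% acetic acid, dye solubilized in 10 mM Tris base, OD read at 515 nm.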

[2] = system: A549; assay: Antiproliferative activity against human A549 cells after 48 hrs by sulforhodamine B assay; assay type: functional, cell-based; settings: A549, 48 h; in short: as §1
[3] = system: MDA-MB-231; assay: Antimetastatic activity against human MDA-MB-231 cells assessed as inhibition of cell migration after 24 hrs by wound healing assay; assay type: functional, cell-based; settings: for IC50: MDA-MB-231, 24 h
In short: (§2)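 Cells grown at 37 °C in complete RPMI 1640 to 80–90% confluence, then serum-starved 12 h. Monolayer scraped with pipette tip, washed twice with PBS, refed complete RPMI 1640 with compound (0.5 or 0.05 uM per legend). Incubated 24 h at 37 °C, then fixed and photographed. Migrated cells counted manually, inhibition expressed relative to untreated (100%). Three independent experiments, 95% CI.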

[4] = system: MDA-MB-231; assay: Antimetastatic activity against human MDA-MB-231 cells assessed as inhibition of cell migration after 10 to 12 hrs by transwell assay; assay type: functional, cell-based
In short: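 MDA-MB-231 cells (5 × 10⁴) in serum-free medium placed in upper chamber, 10% FBS medium below; compound at fixed concentrations in both chambers. Migration approximately 10 h (legend says 12 h). Non-migrated cells swabbed off, migrated cells fixed in paraformaldehyde 1 h, stained 0.1% crystal violet, counted in 7–8 random fields. Three independent experiments, means with 95% confidence intervals.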

[5] = system: MDA-MB-231; assay: Antimetastatic activity against human MDA-MB-231 cells assessed as inhibition of cell migration at 0.5 uM after 24 hrs by wound healing assay; assay type: functional, cell-based; in short: as §2
[6] = system: A549; assay: Antitumor activity against human A549 cells xenografted in nude mouse assessed as reduction in tumor volume at 5 to 10 mg/kg/day, ip for 28 days; assay type: functional, organism-based
[7] = system: A549; assay: Cell cycle arrest in human A549 cells assessed as accumulation at G2/M phase at 1 uM by propidium iodide staining-based FACS analysis relative to control; assay type: functional
[8] = system: A549; assay: Induction of apoptosis in human A549 cells at 0.1 to 1 uM after 48 hrs by annexin V-FITC and propidium iodide staining-based flow cytometric analysis; assay type: functional, cell-based
In short: (§3)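 Treatment 48 h. Cells washed with cold PBS, resuspended in binding buffer, stained with Annexin V-FITC/PI 15 min. 10,000 stained cells per sample analyzed by flow cytometry.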

[9] = system: Mus musculus; assay: Toxicity in nude mouse xenografted with human A549 cells assessed as change in body weight at 5 to 10 mg/kg/day, ip for 28 days; assay type: organism-based; set-up: route intraperitoneal; settings: in vivo, 672 h
[10] = system: MDA-MB-231; assay: Antimetastatic activity against luciferase-labeled human MDA-MB-231 cells xenografted in nude mouse assessed as reduction in photon flux in lungs at 5 mg/kg/day, ip administered 1 week prior to tumor implantation measured after 21 days by bioluminescence assay relative to control; assay type: functional; set-up: scale not given: the % may be the effect or the level left; settings: route intraperitoneal
In short: (§4)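 Nude mice randomized into 3 groups (n = 6) and given DMSO or compound at 1.0 or 5.0 mg/kg/day by intraperitoneal injection. Dosing started one week before tail-vein injection of 1 × 10⁶ firefly luciferase-expressing MDA-MB-231 cells in PBS and continued 21 days. Lung metastasis read by bioluminescence photon flux; survival by Kaplan–Meier analysis.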

[11] = system: MDA-MB-231; assay: Antimetastatic activity against luciferase-labeled human MDA-MB-231 cells xenografted in ip dosed nude mouse assessed as reduction in development of lung metastasis administered 1 week prior to tumor implantation measured after 21 days by bioluminescence assay; assay type: functional, organism-based; in short: as §4
[12] = system: MDA-MB-231; assay: Induction of apoptosis in human MDA-MB-231 cells at 0.1 to 1 uM after 48 hrs by annexin V-FITC and propidium iodide staining-based flow cytometric analysis; assay type: functional, cell-based; in short: as §3
[13] = system: MDA-MB-231; assay: Cell cycle arrest in human MDA-MB-231 cells assessed as accumulation at G2/M phase at 1 uM by propidium iodide staining-based FACS analysis relative to control; assay type: functional
[14] = system: MDA-MB-231; assay: Antimetastatic activity against luciferase-labeled human MDA-MB-231 cells xenografted in nude mouse assessed as increase in mouse survival at 1 to 5 mg/kg/day, ip administered 1 week prior to tumor implantation measured after 21 days; assay type: functional, organism-based; in short: as §4
[15] = system: MDA-MB-231; assay: Antimetastatic activity against luciferase-labeled human MDA-MB-231 cells xenografted in nude mouse assessed as reduction in development of lung metastasis at 1 to 5 mg/kg/day, ip administered 1 week prior to tumor implantation measured after 21 days by bioluminescence assay; assay type: functional, organism-based; settings: TDE = time-dependent effect; in short: as §4
[16] = system: Mus musculus; assay: Toxicity in nude mouse xenografted with luciferase-labeled human MDA-MB-231 cells assessed as change in body weight at 1 to 5 mg/kg/day, ip administered 1 week prior to tumor implantation measured after 21 days; assay type: organism-based; set-up: route intraperitoneal; settings: in vivo, 504 h
[17] = system: A549; assay: Antitumor activity against human A549 cells xenografted in nude mouse assessed as reduction in tumor weight at 5 to 10 mg/kg/day, ip for 28 days; assay type: functional, organism-based

Row | SMILES | IC50 [1] [µM] | IC50 [2] [µM] | further results
1 | CN(C)c1ccccc1N1C(=O)CSC1c1cccc(Br)c1 (stereo not drawn) | > 50 | 37.6 | 
2 | COc1ccc(CCNC(=O)c2cccc(C3SCC(=O)N3c3ccccc3OC)c2)cc1 (stereo not drawn) | 0.05 | 0.13 | inhibition [3]: Active
3 | COc1ccccc1N1C(=O)CSC1c1cccc(C(=O)NCCc2ccccc2)c1 (stereo not drawn) | > 25 | 0.96 | inhibition [3]: Active
4 | O=C1CSC(c2cccc(Br)c2)N1CCc1ccccc1 (stereo not drawn) | > 50 | 20.7 | 
5 | COc1ccccc1N1C(=O)CSC1c1cccc(Cl)c1 (stereo not drawn) | 13.9 | 8.18 | 
6 | COC(=O)c1cccc(C2SCC(=O)N2c2ccccc2OC)c1 (stereo not drawn) | 23.1 | 0.29 | 
7 | COc1ccccc1N1C(=O)CSC1c1cccc(C(=O)NCCc2ccc(Cl)cc2)c1 (stereo not drawn) | 0.18 | 0.16 | IC50 [4]: 0.01 µM; inhibition [4]: Dose-dependent effect; IC50 [3]: < 0.05 µM
8 | COc1ccccc1N1C(=O)CSC1c1ccccc1 (stereo not drawn) | > 50 | > 50 | 
9 | O=C1CSC(c2cccc(Br)c2)N1c1cccc([N+](=O)[O-])c1 (stereo not drawn) | > 50 | 43.7 | 
10 | COc1ccccc1N1C(=O)CSC1c1cccc([N+](=O)[O-])c1 (stereo not drawn) | 43 | 11.3 | 
11 | COc1ccccc1N1C(=O)CSC1c1cccc(CBr)c1 (stereo not drawn) | > 50 | 14.4 | 
12 | COc1ccccc1N1C(=O)CSC1c1cccc(C(=O)NCCc2ccc(O)cc2)c1 (stereo not drawn) | 1.77 | 0.72 | inhibition [3]: Active
13 | COc1ccccc1N1C(=O)CSC1c1ccccc1Br (stereo not drawn) | > 50 | 31.5 | 
14 | COc1ccccc1N1C(=O)CSC1c1ccc2ccccc2n1 (stereo not drawn) | > 50 | > 50 | 
15 | COc1cccc(C2SCC(=O)N2c2ccccc2OC)c1 (stereo not drawn) | > 50 | > 50 | 
16 | O=C1CSC(c2cccc(Br)c2)N1c1ccc(O)cc1 (stereo not drawn) | > 50 | > 50 | 
17 | O=C1CSC(c2cccc(Br)c2)N1c1cccc(O)c1 (stereo not drawn) | 17.7 | 37.1 | 
18 | O=C1CSC(c2cccc(Br)c2)N1c1nccs1 (stereo not drawn) | > 50 | > 50 | 
19 | COc1ccccc1N1C(=O)CSC1c1cccc(C(=O)NCCc2ccc(F)cc2)c1 (stereo not drawn) | 1.36 | 0.47 | 
20 | O=C1CSC(c2cccc(Br)c2)N1c1cc(Cl)ccc1O (stereo not drawn) | 27 | 9.95 | inhibition [5]: inactive
21 | COc1ccccc1N1C(=O)CSC1c1cccc(C(=O)NCCc2ccc(Br)cc2)c1 (stereo not drawn) | 0.23 | 0.21 | Activity [6]: Active; Activity [7]: 42.4%; Activity [8]: inactive; Activity [9]: Non-toxic; Activity [10]: 96.5%; Activity [11]: Dose-dependent effect; Activity [12]: inactive; Activity [13]: 48.34%; Activity [14]: Active; IC50 [4]: 0.01 µM; inhibition [4]: Dose-dependent effect; Activity [15]: tde; Activity [16]: Toxic; Activity [17]: Active; IC50 [3]: < 0.05 µM
22 | CNc1ccccc1N1C(=O)CSC1c1cccc(Br)c1 (stereo not drawn) | > 50 | 22.6 | 

Row | SMILES | IC50 [1] [µM] | IC50 [2] [µM] | further results
23 | COc1ccccc1N1C(=O)CSC1c1ccc(Br)cc1 (stereo not drawn) | > 50 | 48.5 | 
24 | COc1ccccc1N1C(=O)CSC1c1cccc(F)c1 (stereo not drawn) | > 50 | > 50 | 
25 | COc1ccccc1N1C(=O)CSC1c1cccc(C(=O)Nc2ccccc2)c1 (stereo not drawn) | > 25 | > 25 | 
26 | COc1ccccc1N1C(=O)CSC1c1cccc(C(=O)NCc2ccccc2)c1 (stereo not drawn) | > 25 | 5.06 | 
27 | COc1ccccc1N1C(=O)CSC1c1cccs1 (stereo not drawn) | > 50 | > 50 | 
28 | COc1cccc(N2C(=O)CSC2c2cccc(Br)c2)c1 (stereo not drawn) | 47.5 | > 50 | 
29 | C=CCN(CC=C)C(=O)c1cccc(C2SCC(=O)N2c2ccccc2OC)c1 (stereo not drawn) | > 50 | > 50 | 
30 | CCN(CC)C(=O)c1cccc(C2SCC(=O)N2c2ccccc2OC)c1 (stereo not drawn) | > 50 | > 50 | 
31 | COc1ccccc1N1C(=O)CSC1c1cccc(O)c1 (stereo not drawn) | > 50 | > 50 | 
32 | O=C1CSC(c2cccc(Br)c2)N1c1ccccc1O (stereo not drawn) | 32.6 | 13.7 | 
33 | COc1ccccc1N1C(=O)CSC1c1cccc(C(=O)NCCc2ccccc2Br)c1 (stereo not drawn) | 13.9 | 8.52 | 
34 | O=C1CSC(c2cccc(Br)c2)N1c1ncccn1 (stereo not drawn) | > 50 | > 50 | 
35 | COc1ccccc1N1C(=O)CSC1Cc1ccccc1 (stereo not drawn) | > 50 | > 50 | 
36 | COc1ccccc1N1C(=O)CSC1c1cccc(C(=O)NCCCc2ccccc2)c1 (stereo not drawn) | 12.3 | 31.6 | 
37 | COc1ccccc1N1C(=O)CSC1c1ccncc1 (stereo not drawn) | > 50 | > 50 | 
38 | COc1ccccc1N1C(=O)CSC1c1cccc(C(=O)N2CCCCC2)c1 (stereo not drawn) | > 50 | > 50 | 
39 | COc1ccccc1N1C(=O)CSC1c1cccc(C(=O)O)c1 (stereo not drawn) | > 50 | > 50 | 
40 | COc1ccccc1N1C(=O)CSC1c1cccc(Br)c1 (stereo not drawn) | 4.52 | 1.87 | 
41 | CCOc1ccc(N2C(=O)CSC2c2cccc(Br)c2)cc1 (stereo not drawn) | 18 | 8.98 | 
42 | COc1ccc(N2C(=O)CSC2c2cccc(Br)c2)c(OC)c1 (stereo not drawn) | 17.1 | 14.8 | 
43 | O=C1CSC(c2cccc(Br)c2)N1c1ccccc1 (stereo not drawn) | > 50 | > 50 | 

Source: ChEMBL document CHEMBL3259573, “Optimization of 2-(3-(arylalkyl amino carbonyl) phenyl)-3-(2-methoxyphenyl)-4-thiazolidinone derivatives as potent antitumor growth and metastasis agents” (Eur J Med Chem, 2014)
